These results are taken from ChEMBL document CHEMBL3351348, “Synthesis and biological evaluation of new simple indolic non peptidic HIV Protease inhibitors: the effect of different substitution patterns” (Bioorg Med Chem, 2014).

The nature of the experiment: Inhibition of HIV Protease using Abz-Thr-Ile-Nle-Phe(NO2)-Gln-Arg as fluorogenic substrate by fluorimetry. On the set-up: species or system Human immunodeficiency virus. Summed up:
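Commercial HIV-PR at 10 nm final, in pH 5.5 MES buffer (100 mM MES/NaOH, 400 mM NaCl, 1 mM EDTA, 1 mM DTT), 25 °C thermostated cuvette. Substrate at 30 μM final. Excitation 325 nm, emission 420 nm. Enzyme added after 1.5 min and inhibitor (DMSO stock) after a further 1 min, then read 10 min. IC50 from initial rates over several inhibitor concentrations, at least three independent experiments.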

Each structure is given as a SMILES string.

Take `COc1ccc(S(=O)(=O)N(CC(C)C)C[C@@H](O)COc2ccc3[nH]ccc3c2)cc1OC`: the half-maximal inhibitory concentration (IC50) (read-out: IC50) amounted to 1 µM. On to `COc1ccc(S(=O)(=O)N(CC(C)C)C[C@@H](O)COc2ccc3cc[nH]c3c2)cc1OC`, for which the IC50 (read-out: IC50) was found to be 346 µM. The same measure, in the same setting: in the case of `CC(C)(C)NC(=O)[C@@H]1C[C@@H]2CCCC[C@@H]2CN1C[C@@H](O)COc1cccc2[nH]ccc12` it was 24 µM.

For the compound `CC(C)(C)NC(=O)[C@@H]1C[C@@H]2CCCC[C@@H]2CN1C[C@@H](O)COc1ccc2[nH]ccc2c1`, the IC50 (read-out: IC50) is 14 µM. Take `CC(C)(C)NC(=O)[C@@H]1C[C@@H]2CCCC[C@@H]2CN1C[C@@H](O)COc1ccc2cc[nH]c2c1`: the IC50 (read-out: IC50) is 138 µM. On to `CC(C)CN(C[C@@H](O)COc1cccc2[nH]ccc12)S(=O)(=O)c1ccc([N+](=O)[O-])cc1`, for which, where the note is “read-out: IC50”, the IC50 was found to be 346 µM. As to `CC(C)CN(C[C@@H](O)COc1ccc2[nH]ccc2c1)S(=O)(=O)c1ccc([N+](=O)[O-])cc1`, the IC50 (read-out: IC50) is 10 µM. Turning to `CC(C)CN(C[C@@H](O)COc1ccc2[nH]ccc2c1)S(=O)(=O)c1ccc(N)cc1`, the IC50 (read-out: IC50) turned out to be 12 µM. Still for that read-out and setting: in the case of `CC(C)CN(C[C@@H](O)COc1ccc2cc[nH]c2c1)S(=O)(=O)c1ccc([N+](=O)[O-])cc1` it was 46 µM; in that of `COc1ccc(S(=O)(=O)N(CC(C)C)C[C@@H](O)COc2cccc3[nH]ccc23)cc1OC`, 336 µM. Still for that read-out and setting: in the case of `CC(C)CN(C[C@@H](O)CNc1cccc2[nH]ccc12)S(=O)(=O)c1ccc([N+](=O)[O-])cc1` it was 2630 µM.

For the compound `CC(C)CN(C[C@@H](O)CNc1ccc2[nH]ccc2c1)S(=O)(=O)c1ccc([N+](=O)[O-])cc1`, the IC50 entry is “Not Active”. In the case of `COc1ccc(S(=O)(=O)N(CC(C)C)C[C@@H](O)CNc2cccc3[nH]ccc23)cc1OC`, the half-maximal inhibitory concentration (IC50) (read-out: IC50) stood at 336 µM.

`COc1ccc(S(=O)(=O)N(CC(C)C)C[C@@H](O)CNc2ccc3[nH]ccc3c2)cc1OC`: under “read-out: IC50”, the half-maximal inhibitory concentration (IC50) came to 4400 µM. Turning to `CC(C)(C)NC(=O)[C@@H]1C[C@@H]2CCCC[C@@H]2CN1C[C@@H](O)COC(=O)Nc1cccc2[nH]ccc12`, the concentration for half-maximal inhibition (IC50) (read-out: IC50) was 50 µM. For `CC(C)(C)NC(=O)[C@@H]1C[C@@H]2CCCC[C@@H]2CN1C[C@@H](O)COC(=O)Nc1ccc2[nH]ccc2c1`, the half-inhibitory concentration (IC50) (read-out: IC50) was determined as 606 µM. Still for that read-out and setting: in the case of `CC(C)CN(C[C@@H](O)COC(=O)Nc1cccc2[nH]ccc12)S(=O)(=O)c1ccc([N+](=O)[O-])cc1` it was 72 µM; in that of `CC(C)CN(C[C@@H](O)COC(=O)Nc1ccc2[nH]ccc2c1)S(=O)(=O)c1ccc([N+](=O)[O-])cc1`, 2 µM. For the compound `COc1ccc(S(=O)(=O)N(CC(C)C)C[C@@H](O)COC(=O)Nc2cccc3[nH]ccc23)cc1OC`, the IC50 (read-out: IC50) was 615 µM.

In the case of `COc1ccc(S(=O)(=O)N(CC(C)C)C[C@@H](O)COC(=O)Nc2ccc3[nH]ccc3c2)cc1OC`, the IC50 (read-out: IC50) turned out to be 1400 µM. For the compound `COc1ccc(S(=O)(=O)N(CC(C)C)C[C@@H](O)COC(=O)Nc2ccc3[nH]ccc3c2)cc1`, under “read-out: IC50”, the IC50 is 8 µM.

As for `CC(C)(C)NC(=O)[C@@H]1C[C@@H]2CCCC[C@@H]2CN1C[C@@H](O)CNc1cccc2[nH]ccc12`, the concentration for half-maximal inhibition (IC50) (read-out: IC50) came to 157 µM. For the compound `CC(C)(C)NC(=O)[C@@H]1C[C@@H]2CCCC[C@@H]2CN1C[C@@H](O)CNc1ccc2[nH]ccc2c1`, the half-maximal inhibitory concentration (IC50) (read-out: IC50) is 176 µM.

What is called IC50 is the concentration needed to halve the response being measured.
